Assay results as given in ChEMBL document CHEMBL1152867, “Targeting QseC signaling and virulence for antibiotic development” (Science, 2008).
Calls of active or inactive are those of the source. The calls are words filed in the database; no cut-off is given here.

Assays:
[1] = tested on: Escherichia coli; experiment: Antibacterial activity against Escherichia coli 8624 assessed as induction of SOS response; assay type: functional, organism-based
[2] = AUC in CD1 mouse at 20 mg/kg, iv administered as bolus dose; assay type: ADME, organism-based; set-up: dose 20 mg/kg, route intravenous; conditions: plasma
Procedure, shortened: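 Groups of three were bled terminally by cardiac puncture at set times. Plasma was acetonitrile-precipitated with internal standard and quantified by electrospray LC/MS/MS against a plasma standard curve (10-1000 ng/ml). Noncompartmental analysis was used.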

[3] = tested on: Escherichia coli; experiment: Inhibition of Escherichia coli attaching-effacing lesions formation in infected human HeLa cells at 5 pM by FAS test; assay type: functional, organism-based
Procedure, shortened: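 HeLa monolayers on glass coverslips were infected with a 1:100 dilution of overnight LB cultures for 6 h at 37 °C, 5% CO2. Cells were permeabilized with 0.2% Triton X-100 and stained with FITC-phalloidin for actin and propidium iodide for bacteria. Whole fields of ≥6 coverslips per strain were scored for AE lesions by fluorescence microscopy.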

[4] = tested on: Mus musculus; experiment: Toxicity in CD1 mouse assessed as change in brain weight at 20 mg/kg, po administered daily once for 5 days measured 3 days after final dose; assay type: organism-based; set-up: dose 20 mg/kg, route oral; conditions: in vivo
Procedure, shortened: (§1)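 Female CD-1 mice (~22 g), three per group, given 20 mg/kg by oral gavage once daily for 5 days. Vehicle-only mice served as controls. Animals were weighed and observed daily. Three days after the last dose they were weighed and sacrificed. Blood was taken for chemistry and complete blood counts, and organs were weighed.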

[5] = tested on: Mus musculus; experiment: Toxicity in CD1 mouse assessed as mean platelet volume at 20 mg/kg, po administered daily once for 5 days measured 3 days after final dose; assay type: organism-based; set-up: dose 20 mg/kg, route oral; conditions: in vivo, 72 h; procedure, shortened: as §1
[6] = tested on: Mus musculus; experiment: Toxicity in CD1 mouse assessed as platelet count at 20 mg/kg, po administered daily once for 5 days measured 3 days after final dose; assay type: organism-based; set-up: dose 20 mg/kg, route oral; conditions: in vivo, 72 h; procedure, shortened: as §1
[7] = tested on: Mus musculus; experiment: Toxicity in CD1 mouse assessed as mean corpuscular hemoglobin concentration at 20 mg/kg, po administered daily once for 5 days measured 3 days after final dose; assay type: organism-based; set-up: dose 20 mg/kg, route oral; conditions: in vivo, 72 h; procedure, shortened: as §1
[8] = tested on: Mus musculus; experiment: Toxicity in CD1 mouse assessed as monocyte counts at 20 mg/kg, po administered daily once for 5 days measured 3 days after final dose; assay type: organism-based; set-up: dose 20 mg/kg, route oral; conditions: in vivo, 72 h; procedure, shortened: as §1
[9] = tested on: Mus musculus; experiment: Toxicity in CD1 mouse assessed as RBC counts at 20 mg/kg, po administered daily once for 5 days measured 3 days after final dose; assay type: organism-based; set-up: dose 20 mg/kg, route oral; conditions: in vivo, 72 h
[10] = tested on: Escherichia coli; experiment: Inhibition of epinephrine-induced EspB protein secretion in Escherichia coli 8624 at 5 pM by Western blot; assay type: functional, organism-based
Procedure, shortened: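 Secreted proteins in cell-free supernatant were TCA-precipitated and immunoblotted with rabbit polyclonal anti-EspA and anti-EspB, with ECL detection.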

[11] = tested on: Mus musculus; experiment: Toxicity in CD1 mouse assessed as alanine transferase levels at 20 mg/kg, po administered daily once for 5 days measured 3 days after final dose; assay type: organism-based; set-up: dose 20 mg/kg, route oral; conditions: in vivo, 72 h
[12] = Cmax in CD1 mouse at 20 mg/kg, po; assay type: ADME, organism-based; set-up: dose 20 mg/kg, route oral; conditions: in vivo
Procedure, shortened: (§2)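 Terminal cardiac bleeds were taken in groups of three at set times. Plasma was acetonitrile-precipitated with internal standard and analysed by LC/MS/MS against a spiked-plasma standard curve. Parameters came from noncompartmental analysis.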

[13] = tested on: Mus musculus; experiment: Toxicity in CD1 mouse assessed as mean corpuscular hemoglobin at 20 mg/kg, po administered daily once for 5 days measured 3 days after final dose; assay type: organism-based; set-up: dose 20 mg/kg, route oral; conditions: in vivo, 72 h; procedure, shortened: as §1
[14] = tested on: Escherichia coli; experiment: Inhibition of AI3-induced Qsec-dependent virulence gene ler expression in Escherichia coli at 5 pM by quantitative real-time PCR; assay type: functional, organism-based
[15] = target: Beta-2 adrenergic receptor (Homo sapiens) (UniProt P07550); experiment: Activation of human beta-2-adrenergic receptor expressed in HEK293 cells assessed as cAMP release at 5 uM; assay type: functional, cell-based
Chain of Beta-2 adrenergic receptor (Homo sapiens) (P07550 whole entry, looked up): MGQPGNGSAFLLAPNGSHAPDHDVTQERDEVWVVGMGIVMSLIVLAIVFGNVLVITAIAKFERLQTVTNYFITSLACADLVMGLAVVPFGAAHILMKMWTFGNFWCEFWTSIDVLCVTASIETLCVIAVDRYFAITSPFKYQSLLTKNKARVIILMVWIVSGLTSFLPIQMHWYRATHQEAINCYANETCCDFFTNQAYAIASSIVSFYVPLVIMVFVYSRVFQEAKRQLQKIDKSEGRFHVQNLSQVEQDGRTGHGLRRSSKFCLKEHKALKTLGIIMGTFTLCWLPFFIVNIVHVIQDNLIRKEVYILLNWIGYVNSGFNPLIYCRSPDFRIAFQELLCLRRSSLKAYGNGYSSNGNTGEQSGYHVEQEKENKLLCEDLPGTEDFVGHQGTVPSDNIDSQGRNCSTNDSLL
Procedure, shortened: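 Live HEK293 cells carried an EPAC-based cAMP BRET reporter and expressed endogenous β2 or exogenous β1 or β3 adrenergic receptors. Cells were exposed to test compound alone at 5 μM. Values are means of triplicates, representative of 3 experiments.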

[16] = tested on: Salmonella typhimurium; experiment: Bacteriostatic activity against Salmonella Typhimurium SL1344 at 1 uM; assay type: functional, organism-based; conditions: Salmonella enterica subsp. enterica serovar Typhimurium str. SL1344
[17] = tested on: Escherichia coli; experiment: Inhibition of epinephrine-induced Escherichia coli Qsec autophosphorylation at 5 pM by liposome-based SDS-PAGE
[18] = target: Beta-3 adrenergic receptor (Homo sapiens) (UniProt P13945); experiment: Effect on BRL-37344-induced human beta-3-adrenergic receptor activation expressed in HEK293 cells assessed as cAMP release at 5 uM; assay type: functional, cell-based
Chain of Beta-3 adrenergic receptor (Homo sapiens) (P13945 whole entry, looked up): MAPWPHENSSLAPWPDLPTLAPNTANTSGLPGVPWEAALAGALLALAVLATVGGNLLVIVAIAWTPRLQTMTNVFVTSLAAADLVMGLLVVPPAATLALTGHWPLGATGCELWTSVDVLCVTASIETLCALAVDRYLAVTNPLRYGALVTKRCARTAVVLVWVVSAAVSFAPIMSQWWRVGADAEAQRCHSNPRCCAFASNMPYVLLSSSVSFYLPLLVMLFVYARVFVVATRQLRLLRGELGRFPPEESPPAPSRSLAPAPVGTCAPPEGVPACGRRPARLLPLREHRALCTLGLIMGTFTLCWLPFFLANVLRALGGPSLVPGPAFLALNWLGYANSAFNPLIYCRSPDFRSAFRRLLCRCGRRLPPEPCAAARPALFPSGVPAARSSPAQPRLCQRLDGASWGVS
Procedure, shortened: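 HEK293 cells carried an EPAC-based cAMP BRET reporter. The agonist for β1 (exogenous) was 1 nM dobutamine, for β2 (endogenous) 100 nM terbutaline, and for β3 (exogenous) 10 nM BRL37344. Each agonist was given alone or with 5 μM compound. Live-cell cAMP was read as triplicate means, representative of 3 experiments.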

[19] = tested on: Escherichia coli; experiment: Antibacterial activity against Escherichia coli infected in New Zealand white rabbit assessed as inhibition of bacterial colonization in cecum at 20 mg/kg administered 3 hrs post-bacterial challenge; assay type: functional, organism-based; set-up: dose 20 mg/kg; conditions: Caecum
[20] = tested on: Escherichia coli; experiment: Antibacterial activity against Escherichia coli infected in New Zealand white rabbit assessed as inhibition of bacterial colonization in ileum at 20 mg/kg administered along with bacterial challenge; assay type: functional, organism-based; set-up: dose 20 mg/kg
[21] = tested on: Mus musculus; experiment: Toxicity in CD1 mouse assessed as cholesterol levels at 20 mg/kg, po administered daily once for 5 days measured 3 days after final dose; assay type: organism-based; set-up: dose 20 mg/kg, route oral; conditions: in vivo, 72 h; procedure, shortened: as §1
[22] = tested on: Francisella tularensis subsp. tularensis SCHU S4; experiment: Inhibition of virulence gene mglA expression in Francisella tularensis SCHU S4 at 5 pM by quantitative real-time PCR; assay type: functional, organism-based
[23] = tested on: Escherichia coli; experiment: Inhibition of epinephrine-induced Qsec-dependent virulence gene ler expression in Escherichia coli at 5 pM by quantitative real-time PCR; assay type: functional, organism-based
[24] = tested on: Francisella tularensis subsp. tularensis SCHU S4; experiment: Inhibition of virulence gene iglC expression in Francisella tularensis SCHU S4 at 5 pM by quantitative real-time PCR; assay type: functional, organism-based
[25] = AUC in CD1 mouse at 20 mg/kg, po; assay type: ADME, organism-based; set-up: dose 20 mg/kg, route oral; conditions: plasma; procedure, shortened: as §2
[26] = tested on: Mus musculus; experiment: Toxicity in CD1 mouse assessed as glucose levels at 20 mg/kg, po administered daily once for 5 days measured 3 days after final dose; assay type: organism-based; set-up: dose 20 mg/kg, route oral; conditions: in vivo, 72 h; procedure, shortened: as §1
[27] = tested on: Francisella tularensis subsp. tularensis SCHU S4; experiment: Antibacterial activity against Francisella tularensis SCHU S4 infected in mouse J774 cells assessed as reduction in bacterial CFU at 5 nM relative to control; assay type: functional
[28] = tested on: Escherichia coli; experiment: Antibacterial activity against Escherichia coli infected in New Zealand white rabbit assessed as inhibition of bacterial colonization in cecum at 20 mg/kg pretreated before 3 hrs of bacterial challenge; assay type: functional, organism-based; set-up: dose 20 mg/kg; conditions: Caecum

O=S(=O)(Nc1ccccc1)c1ccc(NC(=S)Nc2ccccc2)cc1
Activity [1]: inactive | AUC [2]: 5010 ng·h/mL | Activity [3]: Active | Activity [4]: Non-toxic | Activity [5]: 5 fL | Activity [6]: 1075 K/uL | Activity [7]: 31.3 g/dL | Activity [8]: 8.1% | Activity [9]: 7.4 M/uL | Activity [10]: Active | Activity [11]: 31.7 U/L | Cmax [12]: 2700 ng/mL | Activity [13]: 16.1 pg | Activity [14]: Active | Activity [15]: inactive | Activity [16]: inactive | Activity [17]: inactive | Activity [18]: inactive | Activity [19]: inactive | Activity [20]: inactive | Activity [21]: 122 mg/dL | Activity [22]: Active | Activity [23]: Active | Activity [24]: Active | AUC [25]: 3470 ng·h/mL | Activity [26]: 287 mg/dL | fold change (FC) [27]: 10 | Activity [28]: inactive
